From ChEMBL document CHEMBL1150354, “'Hybrid' benzofuran-benzopyran congeners as rigid analogs of hallucinogenic phenethylamines” (Bioorg Med Chem, 2008)

Key:
[1] = target: T1, 5-hydroxytryptamine receptor 2A (Rattus norvegicus, UniProt P14842); assay: Displacement of [3H]ketanserin from rat 5HT2A receptor expressed in mouse NIH3T3 cells; format: cell-based
In short: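 Membranes came from NIH-3T3 cells stably expressing rat 5-HT2A receptor (GF-6, 5500 fmol/mg). Competition used 0.5nM [3H]-ketanserin against increasing test compound concentrations (ca. 10 pM - 10 μM). Curves were fitted to give Ki, reported as mean (SEM) over n experiments.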

[2] = target: 5-hydroxytryptamine receptor 2A (Rattus norvegicus) (UniProt P14842); assay: Intrinsic activity at rat 5HT2A receptor expressed in mouse NIH3T3 cells assessed as stimulation of inositol phosphate accumulation relative to serotonin; format: functional, cell-based
In short: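 NIH-3T3 cells stably expressing rat 5-HT2A receptor (GF-6, 5500 fmol/mg), kept in DMEM with 300 μg/ml G-418. Read-out was stimulated radiolabeled inositol phosphate accumulation. Each plate normalized to water-stimulated wells (0%) and 10 μM serotonin (100%). EC50 and intrinsic activity given as mean (SEM) over n experiments.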

[3] = target: T1, 5-hydroxytryptamine receptor 2A; assay: Agonist activity at rat 5HT2A receptor expressed in mouse NIH3T3 cells assessed as stimulation of inositol phosphate accumulation; format: functional, cell-based
In short: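 Read-out was stimulated radiolabeled inositol phosphate accumulation. Each plate normalized to water-stimulated wells (0%) and 10 μM serotonin (100%). EC50 and intrinsic activity given as mean (SEM) over n experiments.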

Rattus norvegicus [4] = assay: Hallucinogenic activity in D-lysergic acid N,N-diethylamide-trained Sprague-Dawley rat assessed as disrupted behavior at 0.17 mg/kg, ip after 30 mins by two-lever drug discrimination assay; format: functional; settings: route intraperitoneal
In short: (§1)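 Male Sprague-Dawley rats (200-220 g at start) trained to discriminate LSD tartrate (186 nmol/kg; 0.08 mg/kg, ip) from saline, FR50 food reinforcement, two levers. Test drug given ip 30 min before an extinction session. A session was scored as disruption if 50 presses on one lever were not completed within 5 min. %D is the percentage of rats disrupted at each dose.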

Rattus norvegicus [5] = assay: Hallucinogenic activity in D-lysergic acid N,N-diethylamide-trained Sprague-Dawley rat assessed as disrupted behavior at 0.35 mg/kg, ip after 30 mins by two-lever drug discrimination assay; format: functional; settings: route intraperitoneal; in short: as §1
Rattus norvegicus [6] = assay: Hallucinogenic activity in D-lysergic acid N,N-diethylamide-trained Sprague-Dawley rat assessed as disrupted behavior at 0.69 mg/kg, ip after 30 mins by two-lever drug discrimination assay; format: functional; settings: route intraperitoneal; in short: as §1
Rattus norvegicus [7] = assay: Hallucinogenic activity in D-lysergic acid N,N-diethylamide-trained Sprague-Dawley rat assessed as selection of drug-appropriate lever at 0.17 mg/kg, ip after 30 mins by two-lever drug discrimination assay; format: functional; settings: route intraperitoneal
In short: (§2)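 Male Sprague-Dawley rats (200-220 g at start) trained to discriminate LSD (0.08 mg/kg ip) from saline, FR50 food-reinforced two-lever task, training to ≥85% accuracy on 8 of 10 sessions. Test drug given ip 30 min before an extinction session, ended at 50 presses on one lever. %SDL is the percentage of rats choosing the drug lever per dose. Treatments randomized.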

Rattus norvegicus [8] = assay: Hallucinogenic activity in D-lysergic acid N,N-diethylamide-trained Sprague-Dawley rat assessed as selection of drug-appropriate lever at 0.35 mg/kg, ip after 30 mins by two-lever drug discrimination assay; format: functional; settings: route intraperitoneal; in short: as §2
Rattus norvegicus [9] = assay: Hallucinogenic activity in D-lysergic acid N,N-diethylamide-trained Sprague-Dawley rat assessed as selection of drug-appropriate lever at 0.69 mg/kg, ip after 30 mins by two-lever drug discrimination assay; format: functional; settings: route intraperitoneal; in short: as §2
Rattus norvegicus [10] = assay: Hallucinogenic potency in ip dosed D-lysergic acid N,N-diethylamide-trained Sprague-Dawley rat after 30 mins; format: functional; settings: 0.5 h
Rattus norvegicus [11] = assay: Hallucinogenic activity in D-lysergic acid N,N-diethylamide-trained Sprague-Dawley rat assessed as disrupted behavior at 0.25 mg/kg, ip after 30 mins by two-lever drug discrimination assay; format: functional; settings: route intraperitoneal; in short: as §1
Rattus norvegicus [12] = assay: Hallucinogenic activity in D-lysergic acid N,N-diethylamide-trained Sprague-Dawley rat assessed as disrupted behavior at 0.38 mg/kg, ip after 30 mins by two-lever drug discrimination assay; format: functional; settings: route intraperitoneal; in short: as §1
Rattus norvegicus [13] = assay: Hallucinogenic activity in D-lysergic acid N,N-diethylamide-trained Sprague-Dawley rat assessed as disrupted behavior at 0.50 mg/kg, ip after 30 mins by two-lever drug discrimination assay; format: functional; settings: dose 0.5 mg/kg; route intraperitoneal; in short: as §1
Rattus norvegicus [14] = assay: Hallucinogenic activity in D-lysergic acid N,N-diethylamide-trained Sprague-Dawley rat assessed as selection of drug-appropriate lever at 0.25 mg/kg, ip after 30 mins by two-lever drug discrimination assay; format: functional; settings: route intraperitoneal; in short: as §2
Rattus norvegicus [15] = assay: Hallucinogenic activity in D-lysergic acid N,N-diethylamide-trained Sprague-Dawley rat assessed as selection of drug-appropriate lever at 0.38 mg/kg, ip after 30 mins by two-lever drug discrimination assay; format: functional; settings: route intraperitoneal; in short: as §2
Rattus norvegicus [16] = assay: Hallucinogenic activity in D-lysergic acid N,N-diethylamide-trained Sprague-Dawley rat assessed as selection of drug-appropriate lever at 0.50 mg/kg, ip after 30 mins by two-lever drug discrimination assay; format: functional; settings: dose 0.5 mg/kg; route intraperitoneal; in short: as §2
Rattus norvegicus [17] = assay: Hallucinogenic activity in D-lysergic acid N,N-diethylamide-trained Sprague-Dawley rat assessed as disrupted behavior at 0.09 mg/kg, ip after 30 mins by two-lever drug discrimination assay; format: functional; settings: route intraperitoneal; in short: as §1
Rattus norvegicus [18] = assay: Hallucinogenic activity in D-lysergic acid N,N-diethylamide-trained Sprague-Dawley rat assessed as selection of drug-appropriate lever at 0.09 mg/kg, ip after 30 mins by two-lever drug discrimination assay; format: functional; settings: route intraperitoneal; in short: as §2

T1 sequence (P14842 whole entry): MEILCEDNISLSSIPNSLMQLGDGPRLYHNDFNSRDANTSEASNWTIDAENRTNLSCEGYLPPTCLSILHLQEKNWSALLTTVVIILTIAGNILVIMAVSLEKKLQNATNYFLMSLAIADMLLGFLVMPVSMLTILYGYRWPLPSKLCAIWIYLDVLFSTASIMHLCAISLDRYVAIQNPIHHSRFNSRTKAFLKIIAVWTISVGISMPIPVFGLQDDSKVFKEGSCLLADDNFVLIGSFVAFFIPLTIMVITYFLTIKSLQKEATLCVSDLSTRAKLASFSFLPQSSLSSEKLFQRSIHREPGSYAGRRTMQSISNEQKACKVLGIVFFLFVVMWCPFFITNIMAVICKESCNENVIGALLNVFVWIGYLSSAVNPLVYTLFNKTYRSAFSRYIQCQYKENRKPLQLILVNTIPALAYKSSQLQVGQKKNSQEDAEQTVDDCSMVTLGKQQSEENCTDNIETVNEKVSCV
Chain of 5-hydroxytryptamine receptor 2A (Rattus norvegicus) (P14842 whole entry): as above

SMILES | Ki [1] [nM] | Intrinsic activity [2] [%] | EC50 [3] [nM] | also measured
CC(N)Cc1c2c(c(Br)c3c1OCC3)OCC2 (centres undefined) | 1 | 88 |  | 
CC(N)Cc1c2c(c(Br)c3c1OCCC3)OCC2 (centres undefined) | 5.3 | 74 | 78 | Activity (Rattus norvegicus [4]): 17%; Activity (Rattus norvegicus [5]): 0%; Activity (Rattus norvegicus [6]): 0%; Activity (Rattus norvegicus [7]): 10%; Activity (Rattus norvegicus [8]): 41%; Activity (Rattus norvegicus [9]): 80%; ED50 (Rattus norvegicus [10]): 1.16 µmol/kg
CC(N)Cc1c2c(c(Br)c3c1OCCC3)OCCC2 (centres undefined) | 3.1 | 72 | 258 | 
NCCc1c2c(c(Br)c3c1OCCC3)OCC2 | 8.4 | 64 | 146 | 
NCCc1c2c(c(Br)c3c1OCCC3)OCCC2 | 4.5 | 61 | 241 | 
COc1cc(CC(C)N)c(OC)cc1Br (centres undefined) [BROLAMFETAMINE] |  | 73 |  | Activity (Rattus norvegicus [11]): 46%; Activity (Rattus norvegicus [12]): 40%; Activity (Rattus norvegicus [13]): 36%; Activity (Rattus norvegicus [14]): 29%; Activity (Rattus norvegicus [15]): 50%; Activity (Rattus norvegicus [16]): 89%
CC(N)Cc1c2c(c(Br)c3c1OCC3)OCCC2 (centres undefined) | 3.6 | 86 | 19 | Activity (Rattus norvegicus [17]): 0%; Activity (Rattus norvegicus [4]): 0%; Activity (Rattus norvegicus [5]): 0%; Activity (Rattus norvegicus [18]): 33%; Activity (Rattus norvegicus [7]): 54%; Activity (Rattus norvegicus [8]): 83%; ED50 (Rattus norvegicus [10]): 0.38 µmol/kg
NCCc1c2c(c(Br)c3c1OCC3)OCCC2 | 11 | 61 | 9.4 | 
CC(N)Cc1c2c(c(Br)c3ccoc13)OCCC2 (centres undefined) | 1 | 102 | 13 | 
